Assay results taken from ChEMBL document CHEMBL1926588, “Sulfur and selenium derivatives of quinazoline and pyrido[2,3-d]pyrimidine: synthesis and study of their potential cytotoxic activity in vitro” (Eur J Med Chem, 2012).

Key:
[1] = Cytotoxicity against human HTB-54 cells after 72 hrs by MTT assay; type: functional; settings: HTB-54, 72 h
Outline: (§1)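 MTT read-out after 72 h exposure at 37 °C in humidified 5% CO2, with five concentrations between 0.01 and 100. GI50 is 50% growth reduction versus untreated controls, TGI is complete growth inhibition, and LC50 is the concentration killing 50% of cells. Minimum three independent experiments.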

MCF7 [2] = assay: Cell cycle arrest in human MCF7 cells assessed as accumulation at S phase at 15 uM after 12 hrs by propidium iodide staining-based flow cytometric analysis (reference value: 17.07 +/- 4.00%); type: functional
MCF7 [3] = assay: Cell cycle arrest in human MCF7 cells assessed as accumulation at G2/M phase at 15 uM after 12 hrs by propidium iodide staining-based flow cytometric analysis (reference value: 22.11 +/- 3.86%); type: functional
MCF7 [4] = assay: Induction of apoptosis in human MCF7 cells assessed as cell death at 15 uM after 24 hrs by TUNEL analysis (reference value: 5.13 +/- 4.32%); type: functional
MCF7 [5] = assay: Cell cycle arrest in human MCF7 cells assessed as accumulation at S phase at 15 uM after 24 hrs by propidium iodide staining-based flow cytometric analysis (reference value: 12.39 +/- 1.54%); type: functional
[6] = Cytotoxicity against human 184B5 cells after 72 hrs by MTT assay; type: cell-based; outline: as §1
MCF7 [7] = assay: Induction of apoptosis in human MCF7 cells assessed as cell death at 20 uM after 24 hrs by TUNEL analysis relative to control; type: functional
MCF7 [8] = assay: Induction of apoptosis in human MCF7 cells assessed as cell death at 1 uM after 24 hrs by TUNEL analysis (reference value: 6.12 +/- 1.61%); type: functional
MCF7 [9] = assay: Induction of apoptosis in human MCF7 cells assessed as cell death at 10 uM by TUNEL analysis; type: functional, cell-based; settings: TDE = time-dependent effect
MCF7 [10] = assay: Cell cycle arrest in human MCF7 cells assessed as accumulation at G0/G1 phase at 15 uM after 4 hrs by propidium iodide staining-based flow cytometric analysis (reference value: 49.38 +/- 4.74%); type: functional
MCF7 [11] = assay: Cell cycle arrest in human MCF7 cells assessed as accumulation at G0/G1 phase at 15 uM after 24 hrs by propidium iodide staining-based flow cytometric analysis (reference value: 51.83 +/- 5.64%); type: functional
MCF7 [12] = assay: Cell cycle arrest in human MCF7 cells assessed as accumulation at G2/M phase at 15 uM after 4 hrs by propidium iodide staining-based flow cytometric analysis (reference value: 21.60 +/- 5.37%); type: functional
MCF7 [13] = assay: Cell cycle arrest in human MCF7 cells assessed as accumulation at G0/G1 phase at 15 uM after 12 hrs by propidium iodide staining-based flow cytometric analysis (reference value: 57.34 +/- 1.64%); type: functional
MCF7 [14] = assay: Cell cycle arrest in human MCF7 cells assessed as accumulation at subG1 phase at 15 uM after 12 hrs by propidium iodide staining-based flow cytometric analysis (reference value: 2.17 +/- 0.24%); type: functional
HT-29 = assay: Cytotoxicity against human HT-29 cells after 72 hrs by MTT assay; type: functional; settings: HT-29, 72 h; outline: as §1
[15] = Permeability of the compound across human Caco2 cells; type: ADME, cell-based; settings: Caco-2, read-out: permeability
MCF7 [16] = assay: Cell cycle arrest in human MCF7 cells assessed as accumulation at subG1 phase at 15 uM after 4 hrs by propidium iodide staining-based flow cytometric analysis (reference value: 5.90 +/- 1.36%); type: functional
MCF7 [17] = assay: Induction of apoptosis in human MCF7 cells assessed as cell death at 5 uM after 24 hrs by TUNEL analysis relative to control; type: functional
MCF7 [18] = assay: Induction of apoptosis in human MCF7 cells assessed as cell death at 5 uM after 24 hrs by TUNEL analysis (reference value: 9.28 +/- 1.71%); type: functional
MCF7 [19] = assay: Induction of apoptosis in human MCF7 cells assessed as cell death at 10 uM after 12 hrs by TUNEL analysis (reference value: 6.02 +/- 0.85%); type: functional
MCF7 [20] = assay: Cytotoxicity against human MCF7 cells after 72 hrs by MTT assay; type: functional; settings: MCF7, 72 h; outline: as §1
CCRF-CEM = assay: Cytotoxicity against human CCRF-CEM cells after 72 hrs by MTT assay; type: functional; outline: as §1
MCF7 [21] = assay: Induction of apoptosis in human MCF7 cells assessed as cell death at 10 uM after 4 hrs by TUNEL analysis (reference value: 5.85 +/- 5.21%); type: functional
MCF7 [22] = assay: Cell cycle arrest in human MCF7 cells assessed as accumulation at S phase at 15 uM after 4 hrs by propidium iodide staining-based flow cytometric analysis (reference value: 19.09 +/- 4.54%); type: functional
MCF7 [23] = assay: Induction of apoptosis in human MCF7 cells assessed as cell death at 20 uM after 24 hrs by TUNEL analysis (reference value: 9.56 +/- 1.38%); type: functional
MCF7 [24] = assay: Induction of apoptosis in human MCF7 cells assessed as cell death at 10 uM after 24 hrs by TUNEL analysis (reference value: 9.82 +/- 2.62%); type: functional
MCF7 [25] = assay: Cell cycle arrest in human MCF7 cells assessed as accumulation at G2/M phase at 15 uM after 24 hrs by propidium iodide staining-based flow cytometric analysis (reference value: 32.37 +/- 7.73%); type: functional
MCF7 [26] = assay: Cell cycle arrest in human MCF7 cells assessed as accumulation at subG1 phase at 15 uM after 24 hrs by propidium iodide staining-based flow cytometric analysis (reference value: 2.93 +/- 0.54%); type: functional
MCF7 [27] = assay: Induction of apoptosis in human MCF7 cells assessed as cell death at 10 uM after 48 hrs by TUNEL analysis (reference value: 4.23 +/- 1.99%); type: functional
[28] = read-out: LC50 (the source's name)

[SeH]c1nc([SeH])c2ccccc2n1
GI50 [1]: 5.98 µM
TGI [1]: 65.9 µM
CC50 [1, 28]: > 100 µM
Activity (MCF7 [2]): 18.36%
Activity (MCF7 [3]): 25.63%
Activity (MCF7 [4]): 76.82%
Activity (MCF7 [5]): 15.75%
GI50 at 72 h ([6]; 184B5 cells): 0.49 µM
LC50 ([6]; 184b5, 72 h): 6.63 µM
TGI ([6]; 184b5, 72 h): 2.5 µM
fold change (FC) (MCF7 [7]): 9
Activity (MCF7 [8]): 2.76%
Activity (MCF7 [9]): tde
Activity (MCF7 [10]): 52.09%
Activity (MCF7 [11]): 47.77%
Activity (MCF7 [12]): 21.21%
Activity (MCF7 [13]): 56.21%
Activity (MCF7 [14]): 2.37%
GI50 (HT-29): 8.98 µM
TGI (HT-29): 45.2 µM
CC50 (HT-29; [28]): 87.9 µM
Papp [15]: 4.67 ×10⁻⁶ cm/s
Activity (MCF7 [16]): 3.98%
fold change (FC) (MCF7 [17]): 1.7
Activity (MCF7 [18]): 16.32%
Activity (MCF7 [19]): 12.26%
GI50 (MCF7 [20]): 2.92 µM
LC50 (MCF7 [20]): > 100 µM
TGI (MCF7 [20]): 22.9 µM
GI50 (CCRF-CEM): 2.99 µM
TGI (CCRF-CEM): 6.01 µM
CC50 (CCRF-CEM; [28]): 9.03 µM
Activity (MCF7 [21]): 6.01%
Activity (MCF7 [22]): 23.29%
Activity (MCF7 [23]): 87.55%
Activity (MCF7 [24]): 27.29%
Activity (MCF7 [25]): 34.67%
Activity (MCF7 [26]): 3.46%
Activity (MCF7 [27]): 58.31%
